Assay results reported in ChEMBL document CHEMBL1240333, “Surveying polypeptide and protein domain conformation and association with FlAsH and ReAsH” (Nat Chem Biol, 2007).
Where “and” joins values, the source holds several entries; their conditions need not be identical. Equal values may be shown once. Blank lines part the entries; values can stand above or below the molecule they belong to. Calls of active or inactive are those of the source. No cut-off for these calls is given here. Peptide text beside a SMILES is read from it.

How the values were obtained:
HeLa [1] = experiment: Binding affinity to eGFP-tagged avian pancreatic polypeptide expressed in human HeLa cells at 100 uM after 30 mins by FRET assay; type: cell-based
[2] = Binding affinity to avian pancreatic polypeptide containing bipartite tetracysteine motif at 25 nM
Procedure, shortened: (§1)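 Fluorescence titration: 25 nM FlAsH or ReAsH titrated with increasing synthetic peptide or protein domain in 100 mM Tris-HCl pH 7.8 with 3.5 mM TCEP, 1 mM EDT, 1 mM EDTA. Emission read at 530 ± 12.5 nm (FlAsH) or 630 ± 17.5 nm (ReAsH) after reaching equilibrium, tracked over time. Apparent Kd taken from intensity versus concentration. Points are means of ≥3 independent titrations ± s.d.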

HeLa [3] = experiment: Binding affinity to eGFP-tagged avian pancreatic polypeptide expressed in human HeLa cells at 500 nM after 10 hrs by FRET assay; type: cell-based
[4] = Binding affinity to avian pancreatic polypeptide containing bipartite tetracysteine motif at 100 nM; conditions: filed as agonist
HeLa [5] = experiment: Binding affinity to eGFP-tagged avian pancreatic polypeptide expressed in human HeLa cells by flow cytometry; type: cell-based
Procedure, shortened: (§2)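 Live HeLa cells transiently expressing eGFP fusions (aPP C-terminal or GCN4 N-terminal to eGFP) or eGFP alone. Stained 30 min with 500 nM ReAsH-EDT2 plus 100 μM EDT in phenol red-free, serum-free DMEM with 2 mM L-glutamine. PBS wash, then 0.75 mM BAL 30 min. Cells trypsinized and run by flow cytometry: eGFP 488 nm laser, 530 ± 15 nm; ReAsH 568 nm laser, 610 ± 10 nm. Mean ReAsH intensity plotted per log unit of eGFP.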

[6] = Binding affinity to avian pancreatic polypeptide containing bipartite tetracysteine motif; procedure, shortened: as §1
[7] = Binding affinity to alpha helix of avian pancreatic polypeptide by circular dichroism spectroscopy
Procedure, shortened: (§3)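 CD spectra recorded at 25 °C in 10 mM sodium phosphate pH 7.0 with no competing dithiols. Protein at 10 μM (aPP, Zip4) or 20 μM (GCN4, Jun); unmodified peptides and their FlAsH complexes. Three wavelength scans at 50 nm min-1 averaged, buffer-only background subtracted.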

HeLa [8] = experiment: Binding affinity to eGFP-tagged avian pancreatic polypeptide F24P mutant expressed in human HeLa cells by flow cytometry; type: cell-based; procedure, shortened: as §2
[9] = Binding affinity to avian pancreatic polypeptide F24P mutant; procedure, shortened: as §1
[10] = Binding affinity to alpha helix of avian pancreatic polypeptide F24P mutant by circular dichroism spectroscopy; procedure, shortened: as §3
HeLa [11] = experiment: Binding affinity to eGFP-tagged avian pancreatic polypeptide F24P mutant expressed in human HeLa cells at 500 nM after 10 hrs by FRET assay; type: cell-based
HeLa [12] = experiment: Binding affinity to eGFP-tagged avian pancreatic polypeptide F24P mutant expressed in human HeLa cells at 100 uM after 30 mins by FRET assay; type: cell-based
[13] = Binding affinity to c-Jun homodimer L20P mutant containing bipartite tetracysteine motif; procedure, shortened: as §1
[14] = Binding affinity to c-Jun L20P mutant at 25 degC by circular dichroism spectroscopy
[15] = Binding affinity to avian pancreatic polypeptide F24/Y31P mutant; procedure, shortened: as §1
[16] = Binding affinity to alpha helix of avian pancreatic polypeptide F24/Y31P mutant by circular dichroism spectroscopy; procedure, shortened: as §3
[17] = Binding affinity to tryptophan Zip4 polypeptide W916A mutant containing bipartite tetracysteine motif; procedure, shortened: as §1
[18] = Binding affinity to beta sheet of tryptophan Zip4 polypeptide W916A mutant by circular dichroism spectroscopy; procedure, shortened: as §3
[19] = Binding affinity to tryptophan Zip4 polypeptide containing bipartite tetracysteine motif; procedure, shortened: as §1
[20] = Binding affinity to tryptophan Zip4 polypeptide containing bipartite tetracysteine motif at 25 nM; procedure, shortened: as §1
[21] = Binding affinity to tryptophan Zip4 polypeptide containing bipartite tetracysteine motif at 100 nM
[22] = Binding affinity to beta sheet structure of tryptophan Zip4 polypeptide by circular dichroism spectroscopy; procedure, shortened: as §3

Structure (SMILES): CC[C@H](C)[C@H](NC(=O)[C@H](CCCNC(=N)N)NC(=O)[C@H](Cc1c[nH]c2ccccc12)NC(C)=O)C(=O)N[C@@H](C)C(=O)N[C@@H](CCCNC(=N)N)C(=O)N[C@@H](CC(C)C)C(=O)N[C@@H](CCC(=O)O)C(=O)N[C@@H](CCC(=O)O)C(=O)N[C@@H](CCCCN)C(=O)N[C@H](C(=O)N[C@@H](CCCCN)C(=O)N[C@H](C(=O)N[C@@H](CC(C)C)C(=O)N[C@@H](CCCCN)C(=O)N[C@@H](C)C(=O)N[C@@H](CCC(N)=O)C(=O)N[C@@H](CC(N)=O)C(=O)N[C@@H](CO)C(=O)N[C@@H](CCC(=O)O)C(=O)N1CCC[C@H]1C(=O)N[C@@H](C)C(=O)N[C@@H](CO)C(=O)N[C@H](C(=O)N[C@@H](C)C(=O)N[C@@H](CC(N)=O)C(=O)N[C@@H](CCSC)C(=O)N[C@@H](CC(C)C)C(=O)N[C@@H](CCCNC(=N)N)C(=O)N[C@@H](CCC(=O)O)C(=O)N[C@@H](CCC(N)=O)C(=O)N[C@H](C(=O)N[C@@H](C)C(=O)N[C@@H](CCC(N)=O)C(=O)N[C@@H](CC(C)C)C(=O)N[C@@H](CCCCN)C(=O)N[C@@H](CCC(N)=O)C(=O)N[C@@H](CCCCN)C(=O)N[C@H](C(=O)N[C@@H](CS)C(=O)N[C@@H](CS)C(N)=O)C(C)C)C(C)C)[C@@H](C)O)[C@@H](C)O)C(C)C (Ac-WRIARLEEKVKTLKAQNSEPASTANMLREQVAQLKQKVCC-NH2)
Kapp [13]: > 111 µM
Activity [14]: inactive

Structure (SMILES): CSCC[C@H](NC(=O)[C@H](CS)NC(=O)[C@H](CS)NC(=O)[C@@H](NC(=O)[C@H](Cc1c[nH]c2ccccc12)NC(=O)[C@@H](NC(=O)[C@H](C)NC(=O)[C@@H](NC(=O)[C@H](CCCCN)NC(=O)[C@@H](NC(=O)[C@H](C)NC(=O)[C@H](CC(=O)O)NC(=O)[C@H](CC(=O)O)NC(=O)[C@H](C)NC(=O)[C@@H](NC(=O)[C@H](Cc1c[nH]c2ccccc12)NC(=O)[C@H](CCC(=O)O)NC(=O)[C@H](CS)NC(=O)[C@H](CS)NC(=O)[C@H](CC(N)=O)NC(=O)[C@H](CC(C)C)NC(=O)[C@H](Cc1ccccc1)NC(C)=O)[C@@H](C)O)[C@@H](C)O)[C@@H](C)O)[C@@H](C)O)[C@@H](C)O)C(=O)N[C@@H](CCC(=O)O)C(=O)N1CCC[C@H]1C(N)=O (Ac-FLNCCEWTADDATKTATWTCCMEP-NH2)
Kapp [17]: 38 µM and 13 µM
Activity [18]: inactive

Structure (SMILES): CSCC[C@H](NC(=O)[C@H](CS)NC(=O)[C@H](CS)NC(=O)[C@@H](NC(=O)[C@H](Cc1c[nH]c2ccccc12)NC(=O)[C@@H](NC(=O)[C@H](Cc1c[nH]c2ccccc12)NC(=O)[C@@H](NC(=O)[C@H](CCCCN)NC(=O)[C@@H](NC(=O)[C@H](C)NC(=O)[C@H](CC(=O)O)NC(=O)[C@H](CC(=O)O)NC(=O)[C@H](Cc1c[nH]c2ccccc12)NC(=O)[C@@H](NC(=O)[C@H](Cc1c[nH]c2ccccc12)NC(=O)[C@H](CCC(=O)O)NC(=O)[C@H](CS)NC(=O)[C@H](CS)NC(=O)[C@H](CC(N)=O)NC(=O)[C@H](CC(C)C)NC(=O)[C@H](Cc1ccccc1)NC(C)=O)[C@@H](C)O)[C@@H](C)O)[C@@H](C)O)[C@@H](C)O)[C@@H](C)O)C(=O)N[C@@H](CCC(=O)O)C(=O)N1CCC[C@H]1C(N)=O (Ac-FLNCCEWTWDDATKTWTWTCCMEP-NH2)
Kapp [19]: 0.62 µM and 0.38 µM
Activity [20]: Active
Activity [21]: Active
Activity [22]: inactive

The next lines start with results.

Activity [2]: Active
Activity [4]: Agonist
Kapp [6]: 5.8 µM and 3.4 µM
Activity [7]: inactive
Structure (SMILES): CC[C@H](C)[C@H](NC(=O)[C@H](CC(C)C)NC(=O)[C@H](CC(=O)O)NC(=O)[C@H](CCC(=O)O)NC(=O)[C@@H](NC(=O)[C@@H]1CCCN1C(=O)[C@H](C)NC(=O)[C@H](CC(=O)O)NC(=O)[C@H](CC(=O)O)NC(=O)CNC(=O)[C@@H]1CCCN1C(=O)[C@H](Cc1ccc(O)cc1)NC(=O)[C@@H](NC(=O)[C@@H]1CCCN1C(=O)[C@H](CCC(N)=O)NC(=O)[C@H](CO)NC(=O)[C@@H]1CCCN1C(=O)[C@H](CS)NC(=O)[C@H](CS)NC(=O)[C@H](CC(N)=O)NC(=O)[C@H](CC(C)C)NC(=O)[C@H](Cc1ccccc1)NC(C)=O)[C@H](C)O)C(C)C)C(=O)N[C@@H](CCCNC(=N)N)C(=O)N[C@@H](Cc1ccccc1)C(=O)N[C@@H](Cc1ccc(O)cc1)C(=O)N[C@@H](CC(=O)O)C(=O)N[C@@H](CC(N)=O)C(=O)N[C@@H](CC(C)C)C(=O)N[C@@H](CCC(N)=O)C(=O)N[C@@H](CCC(N)=O)C(=O)N[C@@H](Cc1ccc(O)cc1)C(=O)N[C@@H](CC(C)C)C(=O)N[C@@H](CC(N)=O)C(=O)N[C@H](C(=O)N[C@@H](CS)C(=O)N[C@@H](CS)C(=O)N[C@@H](CCSC)C(=O)N[C@@H](CCC(=O)O)C(=O)N1CCC[C@H]1C(N)=O)C(C)C
Activity (HeLa [1]): Active
Activity (HeLa [3]): Active
Activity (HeLa [5]): Active

Kapp [9]: 27 µM and 22 µM
Activity [10]: inactive
Structure (SMILES): CC[C@H](C)[C@H](NC(=O)[C@H](CC(C)C)NC(=O)[C@H](CC(=O)O)NC(=O)[C@H](CCC(=O)O)NC(=O)[C@@H](NC(=O)[C@@H]1CCCN1C(=O)[C@H](C)NC(=O)[C@H](CC(=O)O)NC(=O)[C@H](CC(=O)O)NC(=O)CNC(=O)[C@@H]1CCCN1C(=O)[C@H](Cc1ccc(O)cc1)NC(=O)[C@@H](NC(=O)[C@@H]1CCCN1C(=O)[C@H](CCC(N)=O)NC(=O)[C@H](CO)NC(=O)[C@@H]1CCCN1C(=O)[C@H](CS)NC(=O)[C@H](CS)NC(=O)[C@H](CC(N)=O)NC(=O)[C@H](CC(C)C)NC(=O)[C@H](Cc1ccccc1)NC(C)=O)[C@H](C)O)C(C)C)C(=O)N[C@@H](CCCNC(=N)N)C(=O)N1CCC[C@H]1C(=O)N[C@@H](Cc1ccc(O)cc1)C(=O)N[C@@H](CC(=O)O)C(=O)N[C@@H](CC(N)=O)C(=O)N[C@@H](CC(C)C)C(=O)N[C@@H](CCC(N)=O)C(=O)N[C@@H](CCC(N)=O)C(=O)N[C@@H](Cc1ccc(O)cc1)C(=O)N[C@@H](CC(C)C)C(=O)N[C@@H](CC(N)=O)C(=O)N[C@H](C(=O)N[C@@H](CS)C(=O)N[C@@H](CS)C(=O)N[C@@H](CCSC)C(=O)N[C@@H](CCC(=O)O)C(=O)N1CCC[C@H]1C(N)=O)C(C)C
Activity (HeLa [8]): Active
Activity (HeLa [11]): inactive
Activity (HeLa [12]): Active

Kapp [15]: 65 µM and 72 µM
Activity [16]: inactive
Structure (SMILES): CC[C@H](C)[C@H](NC(=O)[C@H](CC(C)C)NC(=O)[C@H](CC(=O)O)NC(=O)[C@H](CCC(=O)O)NC(=O)[C@@H](NC(=O)[C@@H]1CCCN1C(=O)[C@H](C)NC(=O)[C@H](CC(=O)O)NC(=O)[C@H](CC(=O)O)NC(=O)CNC(=O)[C@@H]1CCCN1C(=O)[C@H](Cc1ccc(O)cc1)NC(=O)[C@@H](NC(=O)[C@@H]1CCCN1C(=O)[C@H](CCC(N)=O)NC(=O)[C@H](CO)NC(=O)[C@@H]1CCCN1C(=O)[C@H](CS)NC(=O)[C@H](CS)NC(=O)[C@H](CC(N)=O)NC(=O)[C@H](CC(C)C)NC(=O)[C@H](Cc1ccccc1)NC(C)=O)[C@H](C)O)C(C)C)C(=O)N[C@@H](CCCNC(=N)N)C(=O)N1CCC[C@H]1C(=O)N[C@@H](Cc1ccc(O)cc1)C(=O)N[C@@H](CC(=O)O)C(=O)N[C@@H](CC(N)=O)C(=O)N[C@@H](CC(C)C)C(=O)N[C@@H](CCC(N)=O)C(=O)N[C@@H](CCC(N)=O)C(=O)N1CCC[C@H]1C(=O)N[C@@H](CC(C)C)C(=O)N[C@@H](CC(N)=O)C(=O)N[C@H](C(=O)N[C@@H](CS)C(=O)N[C@@H](CS)C(=O)N[C@@H](CCSC)C(=O)N[C@@H](CCC(=O)O)C(=O)N1CCC[C@H]1C(N)=O)C(C)C
